High-throughput results from PubChem BioAssay.
INS-1E GSIS act = primary screen for activators of insulin secretion dependent on glucose, INS-1E cells, GLuc reporter luminescence | activation, % at 16.6 µM | AID 743287 | INS-1E GLuc reporter insulin secretion, 2-3 h | actives 0.61% (n = 370,000);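 active = lowest replicate activation of at least 40%, so every replicate reaches that level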;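 also: 0% = median of neutral control wells and 100% = median of IBMX positive control wells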
dFosB act = mouse delta FosB homodimer activation; P13346; purified delta FosB, TAMRA-CDK5 oligo fluorescence polarization; percent of positive-control signal above neutral wells; activation, % at 25 µM; actives 0.99% (n = 340,000); AID 493131;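 active = mean activation above about 17%, with every replicate also reaching it, limit read from the data, passing the limit was not always enough; inconclusive = only one of the two conditions met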
Target sequence (P13346 whole entry, looked up): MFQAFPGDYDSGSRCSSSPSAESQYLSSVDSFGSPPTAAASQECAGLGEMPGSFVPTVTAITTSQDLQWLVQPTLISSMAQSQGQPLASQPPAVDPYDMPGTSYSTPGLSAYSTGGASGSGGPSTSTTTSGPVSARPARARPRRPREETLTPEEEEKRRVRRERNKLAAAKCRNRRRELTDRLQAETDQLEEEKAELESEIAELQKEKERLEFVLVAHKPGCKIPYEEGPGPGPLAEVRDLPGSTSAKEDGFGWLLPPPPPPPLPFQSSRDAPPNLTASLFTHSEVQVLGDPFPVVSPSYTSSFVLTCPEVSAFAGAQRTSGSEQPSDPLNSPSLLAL
miR-122 sensor = blocks miR-122 activity in Huh7 sensor cells; actives 0.3% (n = 340,000); Huh7 miR-122 Renilla luciferase sensor, 48 h; neutral wells = 0, positive control = 100; activation (reporter increase), % at 12.5 µM;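 active = mean replicate activation score at least 90 and every replicate individually at or above 90; inconclusive = only one of the two criteria met; inactive = neither criterion met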;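 also: higher luciferase means less miR-122 activity so hits act as miR-122 inhibitors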
Rtt109 Vps75 = inhibitors of Candida albicans Rtt109/Vps75 histone acetyltransferase; inhibition, % at 34.9 µM; AID 540336; actives 0.16% (n = 330,000); purified Rtt109/Vps75, ThioGlo CoA-SH fluorescence, 4 h; Q5AAJ8;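 active = inhibition of at least 50% in every replicate; inconclusive = best replicate reaches 50% inhibition but some replicates fall short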
Target sequence (Q5AAJ8 whole entry, looked up): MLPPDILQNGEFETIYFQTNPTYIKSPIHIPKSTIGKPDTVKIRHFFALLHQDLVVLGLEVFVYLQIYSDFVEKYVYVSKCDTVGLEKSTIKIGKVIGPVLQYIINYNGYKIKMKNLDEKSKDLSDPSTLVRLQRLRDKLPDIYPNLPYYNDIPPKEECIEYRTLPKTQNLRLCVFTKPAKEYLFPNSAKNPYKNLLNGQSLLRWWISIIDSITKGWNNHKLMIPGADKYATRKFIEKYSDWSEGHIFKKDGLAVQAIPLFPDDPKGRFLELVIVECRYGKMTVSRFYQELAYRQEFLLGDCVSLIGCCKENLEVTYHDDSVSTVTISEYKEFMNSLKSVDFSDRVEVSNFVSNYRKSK
Cneo AK release = Cryptococcus neoformans lysis via adenylate kinase release; C. neoformans lysis, adenylate kinase release luminescence, 4 h; normalised: neutral wells 0, clomiphene wells 100; actives 0.2% (n = 360,000); lysis activity, % at 15 µM; AID 651654;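 active = mean lysis activity across replicates of at least 80%, whatever share of replicates individually reach that level; inactive = mean lysis activity below 80%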
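Signal: Adenylate kinase release luminescence | Assay system: Log-phase Cryptococcus neoformans yeast cells | Input: Cells at 5 × 10^6 per mL | Buffer or medium: Fresh YPD growth medium | Compound: Single dose | Schedule: Static 4 h at 37 °C with compound, 1 h detection | Controls: Clomiphene | Read-out: Luminescence rise reflecting yeast cell lysis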
Env fusion inh = inhibitors of HIV Env-mediated cell fusion | HeLa-JRFL Env/CEM21 cell fusion, luciferase | AID 651610 | actives 1.1% (n = 360,000) | inhibition, % at 12.3 µM;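 active = mean replicate inhibition score of at least 50 and every replicate individually at or above 50; inconclusive = only one of the two criteria met; inactive = mean below 50 and not all replicates reaching 50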;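 also: 0% = plate neutral controls and 100% = maraviroc near 300 nM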
* hit, by the source's call; ? = inconclusive; · = not tested or not shown; [ ] = remark or other dose. This is a sample that favours compounds with a hit; in the whole collection about 2.4% have one here.

SMILES	INS-1E GSIS act	dFosB act	miR-122 sensor	Rtt109 Vps75	Cneo AK release	Env fusion inh
COc1ccc(NC(=O)c2cc(C3CCCCN3C(=O)Cc3ccc(N(C)C)cc3)on2)c(C)c1 (configuration not stated)	1	·	8	·	-1	·
COc1cccc(-c2cnc3c(c2)C(=O)N([C@@H](C)CO)C[C@@H](C)[C@@H](CN(C)CC2CC2)O3)c1	-1	·	6[16.7 µM]	·	·	-9[16.7 µM]
Cc1cccc(N2CCN(C(=O)CCCSc3nc4ccccc4[nH]3)CC2)c1C	-23	-14	-6	22	-1	74*
Cc1ccc(S(=O)(=O)N(CC(=O)NCc2cccs2)c2ccccc2)cc1	-30	-7	20	0	0	-34
C[C@@H]1CCCCO[C@H](CN(C)Cc2ccc(C(=O)Nc3ccccc3N)cc2)[C@@H](C)CN([C@@H](C)CO)C(=O)c2cc(N(C)C)ccc2O1	-4	·	·	·	·	·
COc1ccc(C(=O)NC(C)c2nnc(SCC(=O)Nc3nc(C)cs3)n2C)cc1 (configuration not stated)	·	-10	-1	-9	3	-28
Nc1nc(SCC(=O)Nc2ccc([N+](=O)[O-])cc2)[nH]c(=O)c1NC(=O)c1ccc(Br)cc1	5	50*	·	4	-1	·
COc1cccc(C2(c3cccc(OC)c3)CC2C(=O)Nc2ccc(F)cc2)c1 (configuration not stated)	-3	2	108*	-17	-1	-1
CNC[C@@H]1Oc2ncc(C#CCC(C)C)cc2C(=O)N([C@H](C)CO)C[C@@H]1C	3	·	·	·	·	·
CCOC(=O)[C@@H](C)N(C(=O)OC(C)(C)C)S(=O)(=O)N(Cc1ccccc1)[C@H](C(=O)OC)C(C)C	·	-2	3	-12	1	85*
COc1ccc(NS(=O)(=O)c2cc(NC(=O)c3cc(F)c(F)cc3Cl)ccc2N2CCOCC2)cc1	-9	21*	-17	13	-2	8
CO[C@@H]1CN(C)C(=O)c2ccc(NC(C)=O)cc2OC[C@H](C)N(C(=O)C2CCOCC2)C[C@H]1C	1	·	2[16.7 µM]	·	1	·
C[C@@H]1CCCCO[C@@H](CN(C)C(=O)NC2CCCCC2)[C@H](C)CN([C@H](C)CO)C(=O)c2cc(NC(=O)NC3CCCCC3)ccc2O1	-18	·	·	·	·	·
CCC(=O)N1CC2(C1)CN(Cc1ccccc1Cl)[C@H](CO)c1c2c2ccc(OC)cc2n1C	-7	·	·	·	·	·
C[C@@H]1CN([C@@H](C)CO)C(=O)c2cccc(NC(=O)c3ccncc3)c2O[C@@H]1CN(C)CC1CCCCC1	28	·	-1[16.7 µM]	·	-3	-7[16.7 µM]
Cc1noc(C)c1S(=O)(=O)Nc1cccc2c1O[C@H](CN(C)Cc1ccc(C(=O)Nc3ccccc3N)cc1)[C@H](C)CN([C@H](C)CO)C2=O	-7	·	·	·	·	·
Nc1nc2ccccc2n1Cc1ccc(Cl)c(Cl)c1	-29	2	·	-6	0	?
CCOC(=O)CSc1nc2ccccc2c(=O)n1CC1CCCC1	·	-5	-2	5	-3	·
O=C(NCCCN1CCCC1=O)c1ccc(OC(F)(F)F)cc1	4	-4	·	61*	·	0
O=C(NC[C@@H]1CC[C@H]2[C@H](CN2Cc2cc(-c3ccccc3)on2)O1)c1ccc2c(c1)OCO2	·	·	·	·	·	58*[16.7 µM]
Cc1noc(C)c1NC(=O)N(C)C[C@@H]1OCCCC[C@H](C)Oc2ccc(NS(=O)(=O)c3ccc(F)cc3)cc2C(=O)N([C@@H](C)CO)C[C@H]1C	6	·	6[16.7 µM]	·	-2	10[16.7 µM]
O=C(NCCSCc1ccccc1)c1ccc(C2SCC(=O)N2Cc2ccccc2)cc1 (configuration not stated)	·	-1	6	-1	-2	64*
CCCCCCCCCCOC(=O)Cn1c(COc2ccccc2)[n+](C)c2ccccc21	127*	35*	·	-5	6	44
Cc1cc(C(C)(C)C)cc(S(=O)(=O)Nc2ccc(O)c(C(=O)O)c2)c1C	-17	0	5	-5	·	-2
Cc1cc(C)cc(OCCCN2CCC(C(O)(c3ccccc3)c3ccccc3)CC2)c1	182*	·	·	·	·	-9
SMILES	INS-1E GSIS act	dFosB act	miR-122 sensor	Rtt109 Vps75	Cneo AK release	Env fusion inh
COc1ccc(-c2cc(-c3cccs3)c(C#N)c(SCC(=O)NCc3ccccc3)n2)cc1	5	11	-4	-5	-1	·
Cc1ccc(C(=O)CN2C(=O)c3ccccc3S2(=O)=O)cc1	4	-2	-3	-6	-9	78*
COc1ccc(NC(=O)CSc2nc3n[nH]c(C)c3c(=N)n2-c2ccc(Cl)c(C)c2)cc1OC	·	44*	5	-4	-1	·
CO[C@@H]1CN(C)C(=O)c2cc(NS(C)(=O)=O)ccc2OC[C@@H](C)N(Cc2cccnc2)C[C@@H]1C	-9	·	2[16.7 µM]	·	·	·
COc1ccc2c3c(n(C)c2c1)[C@H](CO)N(C(=O)CN(C)C)CC31CN(Cc2cccnc2)C1	28	·	·	·	·	·
O=S(=O)(c1ccccc1)N(CC(O)COc1ccccc1)c1ccccc1 (configuration not stated)	-30	0	131*	0	-2	10
Cc1ccc(C(C(=O)NC2CCCCC2)N(C(=O)c2csnn2)C2CCCC2)o1 (configuration not stated)	6	-9	-15	6	3	71*
O=C(C[C@H]1C=C[C@@H](NC(=O)Cc2ccccn2)[C@@H](CO)O1)NCCCN1CCOCC1	4	·	·	·	-4	11[16.7 µM]
CC(Cl)=CCn1c(NCCc2ccccc2)nc2c1c(=O)n(C)c(=O)n2C	0	·	-3	·	-3	94*
C[C@@H]1CN([C@@H](C)CO)C(=O)c2cc(C#CC3CCCC3)cnc2O[C@H]1CN(C)C(=O)Cc1ccccn1	-15	·	9[16.7 µM]	·	1	3[16.7 µM]
C[C@@H]1CCCCO[C@H](CN(C)CC2CCCCC2)[C@H](C)CN([C@H](C)CO)C(=O)c2cc(NC(=O)C3CCCCC3)ccc2O1	-17	·	9[16.7 µM]	·	1	27[16.7 µM]
CC(C)N1CCC1(C)C(=O)Nc1cccc(C#N)c1 (configuration not stated)	4	·	-4	·	1	·
CCOC(=O)[C@H]1[C@H]2COc3ccccc3[C@@H]2N2C(=O)c3c(C)cc(C)cc3NC(=O)[C@@]12C	-16	-1	-4	2	1	89*
Cc1ccn2c(NC3CCCCC3)c(-c3cccc(-c4cccc(Cl)c4)c3)nc2c1	-19	2	37	-3	6	70*
CCCc1cc(=O)oc2cc(C)cc(OCC(=O)Nc3ccc(S(N)(=O)=O)cc3)c12	139*	4	5	29	-2	7
O=C(CN1CCOCC1)N1CC[C@@H]2[C@@H](CO)Nc3ccc(-c4ccc(F)cc4)cc3[C@@H]21	-2	·	-4[16.7 µM]	·	-2	·
COc1ccc(-c2cc(C(F)(F)F)c3c(N)c(C(=O)NCCSC)sc3n2)cc1	-7	-2	14	-7	-1	5
O=C(Cn1c(=O)n(Cc2ccco2)c(=O)c2ccccc21)Nc1cccc(Cl)c1	-25	?	4	10	-1	95*
C[C@H](CO)N1C[C@H](C)[C@@H](CN(C)Cc2ccc(C(F)(F)F)cc2)Oc2ccc(NC(=O)CCN3CCOCC3)cc2CC1=O	1	·	5[16.7 µM]	·	0	-11[16.7 µM]
Cc1nn(Cc2ccccc2)c(C)c1NC(=O)CSc1nc(-c2ccccc2)nc2c1cnn2-c1ccccc1	-4	0	-3	-9	-1	·
C=C(C)CN(CC)c1nc(N)c2c(N)nc3c(c2c1C#N)CC(=O)N3C12CC3CC(CC(C3)C1)C2	-26	5	4	-4	0	80*
CN1CCN(C(=O)C[C@H]2C[C@@H]3c4cc(NC(=O)c5cccnc5)ccc4O[C@@H]3[C@@H](CO)O2)CC1	1	·	4[16.7 µM]	·	15	1[16.7 µM]
Oc1ccc(/C=N/Nc2ccnc3cc(Cl)ccc23)c(O)c1O	-2	19*	-1	3	1	-8
